Assay results taken from ChEMBL document CHEMBL1156534, “Hemopressin is an inverse agonist of CB1 cannabinoid receptors” (Proc Natl Acad Sci U S A, 2007).

Tests used:
Type in all cases: functional, cell-based
[1] = target: T1, Alpha-2A adrenergic receptor (Homo sapiens) (UniProt P08913); assay: Antagonist activity at alpha2A adrenergic receptor expressed in HEK293 cells assessed as blockade of secreted alkaline phosphatase activity at 1 uM after 6 hrs relative to control
T1 sequence (whole entry): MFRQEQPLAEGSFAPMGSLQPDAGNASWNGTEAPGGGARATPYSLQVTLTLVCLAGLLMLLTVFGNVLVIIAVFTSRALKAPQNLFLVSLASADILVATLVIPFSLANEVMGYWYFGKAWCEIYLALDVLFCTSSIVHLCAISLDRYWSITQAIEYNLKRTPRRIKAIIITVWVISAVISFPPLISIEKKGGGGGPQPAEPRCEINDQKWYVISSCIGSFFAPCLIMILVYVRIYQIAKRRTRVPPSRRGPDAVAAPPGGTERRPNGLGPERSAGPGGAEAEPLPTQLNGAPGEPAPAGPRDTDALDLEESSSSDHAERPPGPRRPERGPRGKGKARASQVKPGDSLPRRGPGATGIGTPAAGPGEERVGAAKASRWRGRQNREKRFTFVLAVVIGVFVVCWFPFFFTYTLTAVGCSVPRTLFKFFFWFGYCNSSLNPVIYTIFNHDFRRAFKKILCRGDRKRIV
Method in brief: (§1)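 HEK-293 cells transiently co-transfected with pCRE-SeAP and a Flag-tagged receptor, 30,000 cells/well on poly-L-lysine. They were serum-starved 16–18 h, then exposed 6 h in serum-free medium to 10 μM forskolin (omitted for β2) plus the receptor agonist (100 nM), with or without peptide (1 μM). Heat-treated supernatant SeAP was read by CSPD chemiluminescence. Mean ± SEM, n = 6.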

[2] = target: Cannabinoid receptor 2 (Homo sapiens) (UniProt P34972); assay: Antagonist activity at CB2 receptor expressed in HEK293 cells assessed as blockade of secreted alkaline phosphatase activity at 1 uM after 6 hrs relative to control
Sequence of Cannabinoid receptor 2 (Homo sapiens) (P34972 whole entry): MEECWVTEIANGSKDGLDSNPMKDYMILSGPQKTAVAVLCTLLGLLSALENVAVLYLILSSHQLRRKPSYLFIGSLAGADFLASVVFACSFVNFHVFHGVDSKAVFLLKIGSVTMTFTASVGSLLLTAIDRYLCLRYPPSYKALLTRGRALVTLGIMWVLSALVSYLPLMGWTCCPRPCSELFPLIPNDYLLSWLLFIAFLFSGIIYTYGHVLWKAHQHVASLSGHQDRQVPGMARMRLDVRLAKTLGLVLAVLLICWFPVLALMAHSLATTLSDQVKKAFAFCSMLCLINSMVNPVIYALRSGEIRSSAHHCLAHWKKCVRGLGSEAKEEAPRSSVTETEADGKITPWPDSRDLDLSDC
Method in brief: (§2)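 HEK-293 cells transfected with 5 μg pCRE-SeAP plus 1 μg Flag-tagged CB₁ or CB₂ receptor, 30,000 cells/well, serum-starved 16–18 h. Stimulated 6 h in serum-free medium with 10 μM forskolin and 100 nM agonist, without or with 1 μM test peptide. Supernatant diluted in pH 7.2 buffer, heated 65°C 20 min, then CSPD chemiluminescence read. Mean ± SEM, n = 6.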

[3] = target: Beta-2 adrenergic receptor (Homo sapiens) (UniProt P07550); assay: Antagonist activity at beta2 adrenergic receptor expressed in HEK293 cells assessed as blockade of secreted alkaline phosphatase activity at 1 uM after 6 hrs relative to control; method in brief: as §1
Sequence of Beta-2 adrenergic receptor (Homo sapiens) (P07550 whole entry, looked up): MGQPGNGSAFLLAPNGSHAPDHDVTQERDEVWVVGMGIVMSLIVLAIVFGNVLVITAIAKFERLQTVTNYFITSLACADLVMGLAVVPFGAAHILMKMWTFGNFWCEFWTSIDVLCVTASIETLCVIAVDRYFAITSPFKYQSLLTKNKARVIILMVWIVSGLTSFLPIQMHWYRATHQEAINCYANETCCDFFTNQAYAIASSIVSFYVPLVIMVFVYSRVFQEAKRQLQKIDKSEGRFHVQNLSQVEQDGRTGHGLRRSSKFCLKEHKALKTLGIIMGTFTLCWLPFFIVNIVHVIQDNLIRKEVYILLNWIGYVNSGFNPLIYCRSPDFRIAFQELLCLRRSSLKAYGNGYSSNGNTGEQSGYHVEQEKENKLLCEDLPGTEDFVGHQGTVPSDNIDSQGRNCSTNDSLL

[4] = target: Delta-type opioid receptor (Homo sapiens) (UniProt P41143); assay: Antagonist activity at delta opioid receptor expressed in HEK293 cells assessed as blockade of secreted alkaline phosphatase activity at 1 uM after 6 hrs relative to control; method in brief: as §1
Sequence of Delta-type opioid receptor (Homo sapiens) (P41143 whole entry): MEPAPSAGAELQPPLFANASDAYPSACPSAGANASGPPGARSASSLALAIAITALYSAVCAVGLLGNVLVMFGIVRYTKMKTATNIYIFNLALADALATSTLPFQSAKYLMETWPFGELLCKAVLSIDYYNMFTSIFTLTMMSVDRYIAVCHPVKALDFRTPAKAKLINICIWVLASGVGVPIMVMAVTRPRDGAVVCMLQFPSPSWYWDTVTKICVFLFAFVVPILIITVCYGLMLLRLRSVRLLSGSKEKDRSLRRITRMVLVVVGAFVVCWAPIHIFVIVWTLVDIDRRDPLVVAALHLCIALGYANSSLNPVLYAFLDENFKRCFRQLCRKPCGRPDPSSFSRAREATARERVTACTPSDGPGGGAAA

[5] = target: Cannabinoid receptor 1 (Homo sapiens) (UniProt P21554); assay: Antagonist activity at CB1 receptor expressed in HEK293 cells assessed as blockade of secreted alkaline phosphatase activity at 1 uM after 6 hrs relative to control; method in brief: as §2
Sequence of Cannabinoid receptor 1 (Homo sapiens) (P21554 whole entry): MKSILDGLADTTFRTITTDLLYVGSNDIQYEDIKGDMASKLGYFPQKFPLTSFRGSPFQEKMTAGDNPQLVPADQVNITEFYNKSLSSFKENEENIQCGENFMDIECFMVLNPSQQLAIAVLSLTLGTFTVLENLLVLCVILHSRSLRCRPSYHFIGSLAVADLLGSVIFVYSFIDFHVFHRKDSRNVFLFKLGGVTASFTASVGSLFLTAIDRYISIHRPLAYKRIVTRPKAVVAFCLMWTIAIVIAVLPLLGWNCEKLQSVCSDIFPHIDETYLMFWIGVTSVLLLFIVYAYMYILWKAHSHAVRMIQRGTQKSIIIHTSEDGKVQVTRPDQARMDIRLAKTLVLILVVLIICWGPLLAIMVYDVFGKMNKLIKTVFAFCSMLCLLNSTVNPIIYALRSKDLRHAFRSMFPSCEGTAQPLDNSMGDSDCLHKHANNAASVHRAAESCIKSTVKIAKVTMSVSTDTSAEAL

[6] = target: Mu-type opioid receptor (Homo sapiens) (UniProt P35372); assay: Antagonist activity at mu opioid receptor expressed in HEK293 cells assessed as blockade of secreted alkaline phosphatase activity at 1 uM after 6 hrs relative to control; method in brief: as §1
Sequence of Mu-type opioid receptor (Homo sapiens) (P35372 whole entry): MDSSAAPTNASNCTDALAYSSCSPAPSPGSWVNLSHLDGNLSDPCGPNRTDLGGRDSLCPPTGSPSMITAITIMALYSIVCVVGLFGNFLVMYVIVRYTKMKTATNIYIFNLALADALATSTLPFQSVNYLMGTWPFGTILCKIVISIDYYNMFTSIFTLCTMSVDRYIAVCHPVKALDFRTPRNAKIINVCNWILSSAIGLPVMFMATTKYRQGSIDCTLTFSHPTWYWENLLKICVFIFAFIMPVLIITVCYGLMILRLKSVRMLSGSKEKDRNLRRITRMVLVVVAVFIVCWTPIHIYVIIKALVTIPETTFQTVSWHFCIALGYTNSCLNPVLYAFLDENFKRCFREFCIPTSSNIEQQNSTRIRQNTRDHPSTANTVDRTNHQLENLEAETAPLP

## CC(C)NCC(O)c1ccc(O)c(O)c1 (stereo unspecified)
[1]
  Activity: 1.26

## CC(C)[C@H](NC(=O)[C@H](CCC(=O)O)NC(=O)[C@H](Cc1ccccc1)NC(=O)[C@H](C)NC(=O)[C@@H](N)Cc1ccc(O)cc1)C(=O)N[C@H](C(=O)NCC(=O)O)C(C)C
[2]
  Activity: 0.64

## CC[C@H](C)[C@H](NC(=O)[C@H](Cc1ccc(O)cc1)NC(=O)[C@@H](NC(=O)[C@H](CCCNC(=N)N)NC(=O)[C@@H](N)CC(=O)O)C(C)C)C(=O)N[C@@H](Cc1cnc[nH]1)C(=O)N1CCC[C@H]1C(=O)N[C@@H](Cc1ccccc1)C(=O)O
[3]
  Activity: 0.76
[4]
  Activity: 1.03

## C[C@@H](NC(=O)[C@@H](N)Cc1ccc(O)cc1)C(=O)NCC(=O)N(C)[C@@H](Cc1ccccc1)C(=O)NCCO
[5]
  Activity: 0.68

## Clc1cccc(Cl)c1NC1=NCCN1
[6]
  Activity: 0.59
